The source of these data is publication PMC4646424 (Journal of medicinal chemistry, 2015).

Where two headings read alike, the source gives them in different places.

The conditions of series [1]: cited from earlier work; for Known aggregator status: previously reported.
Series [2] in a line: Particle formation by dynamic light scattering. Type of series: physicochemical. Conditions: for DLS detected (concentration at which particles were detected) / DLS particle radius: dynamic light scattering; for DLS particle radius: at the concentration detected. The procedure, abridged:
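Particle formation was measured by dynamic light scattering following an earlier published method, with each test compound in buffer both without and with 0.01% Triton X-100. Read-outs were scattering intensity and average particle radius. For selected compounds, critical aggregation concentration was found by tracking scattering intensity as concentration rose, using three independent experiments. Forming aggregator-type particles was a required criterion.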

A further series addresses AmpC β-lactamase (Escherichia coli, UniProt P00811). The series can be described thus: AmpC β-lactamase inhibition with and without Triton X-100. Type of series: biochemical. Conditions: for IC50: 1% DMSO. An outline of the steps:
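AmpC β-lactamase activity was measured following an earlier published method, with final DMSO at 1% in all samples. Concentration-response curves were run with and without 0.01% Triton X-100. Where detergent fully reversed inhibition, only the highest inhibitor concentration was tested. Values are means of duplicate samples from two independent experiments. Detergent-sensitive inhibition with IC50 better than 100 µM was one criterion for classing a compound as an aggregator.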

Series [3] deals with cholesterol ester transferase protein (CETP). Conditions: read-out: Inhibition of CETP; cited from earlier work.
The target of series [4] is monoamine oxygenase B (MAOB). Conditions: read-out: Inhibition of MAOB; cited from earlier work.
The mark [5] stands for this setting: read-out: AmpC IC50 no Triton, no Triton X-100.
The mark [6] stands for this setting: read-out: AmpC IC50 plus Triton, plus 0.01% Triton X-100.

AmpC β-lactamase, sequence (P00811 20-377): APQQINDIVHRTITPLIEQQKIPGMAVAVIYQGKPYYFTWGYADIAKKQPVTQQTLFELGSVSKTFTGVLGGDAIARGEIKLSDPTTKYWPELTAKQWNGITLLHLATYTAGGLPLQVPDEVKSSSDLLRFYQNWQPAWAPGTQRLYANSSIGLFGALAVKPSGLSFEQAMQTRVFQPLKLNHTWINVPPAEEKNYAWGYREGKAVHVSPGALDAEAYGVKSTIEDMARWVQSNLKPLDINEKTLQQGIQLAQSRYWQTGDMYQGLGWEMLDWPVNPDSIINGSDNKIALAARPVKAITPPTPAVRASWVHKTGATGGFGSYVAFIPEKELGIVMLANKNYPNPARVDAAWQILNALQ

Regarding `C[C@]12CC[C@@H]3c4ccc(O)cc4C[C@@H](CCCCCCCCC[S+]([O-])CCCC(F)(F)C(F)(F)F)[C@H]3[C@@H]1CC[C@@H]2O` (stereo partly shown) [fulvestrant], in series [1], the Known aggregator status entry is given as “strong aggregators”.
Take `Cc1ccc(-c2noc(CN(C(=O)C(c3ccccc3)c3ccccc3)C(C)C)n2)cc1` [CHEMBL1304694]: in series [2], the “DLS detected (concentration at which particles were detected)” value (shortened to “DLS detected”) came out at 20 µM and the DLS particle radius was 456 nm. For the same molecule, at AmpC β-lactamase (setting [5]), the IC50 is 8 µM. The IC50 on AmpC β-lactamase (setting [6]) is greater than 100 µM.
For the molecule `Cc1ccccc1OCC(=O)Nc1ccc(-c2nc3cc(Cl)ccc3o2)cc1` [CHEMBL261275], the IC50 in series [3] is 21 µM; at AmpC β-lactamase (setting [5]) it was 7 µM; on AmpC β-lactamase (setting [6]), greater than 100 µM. The “DLS detected” value in series [2] is given as 4 µM. Further, in series [2], the DLS particle radius was 2312 nm. In addition, on AmpC β-lactamase (addition of 0.01% Triton X-100), the “Effect of 0.01% Triton X-100 on β-lactamase inhibition” value is “fully abrogated”.
On to `CN(CCC#N)C(=O)c1cc2c(s1)-c1ccccc1SC2` [CHEMBL1565380], for which, in series [2], the “DLS detected” value was 100 µM. Also, the DLS particle radius in series [2] was 71 nm. The IC50 is 184 µM on AmpC β-lactamase (setting [5]) and greater than 400 µM at AmpC β-lactamase (setting [6]).
`CC(=O)c1c(O)c(C)c(O)c(Cc2c(O)c3c(c(C(=O)/C=C/c4ccccc4)c2O)OC(C)(C)C=C3)c1O` [Rottlerin]: the Known aggregator status result in series [1] was “known aggregator at micromolar concentrations”.
Turning to `COc1ccc(OC(C)C(=O)N(C)Cc2nc(-c3ccc(OC)cc3)no2)cc1` (stereo not shown) [CHEMBL1508601], the “DLS detected” value in series [2] was determined as 100 µM. Further, the DLS particle radius in series [2] is 62 nm. The IC50 at AmpC β-lactamase (setting [5]) is 235 µM; on AmpC β-lactamase (setting [6]) it was greater than 400 µM.
Take `C=CCOC(=O)c1[nH]c2c(c1C)C(=O)CC(c1ccco1)C2` (stereo not shown) [CHEMBL1359872]: the “DLS detected” value in series [2] is on record as 10 µM. For the same molecule, in series [2], the DLS particle radius turned out to be 405 nm. For the same molecule, the IC50 at AmpC β-lactamase (setting [5]) was 10 µM; at AmpC β-lactamase (setting [6]), greater than 100 µM.
`CCOC(=O)c1c(-c2ccc(C)o2)csc1NC(=O)CSc1ncn[nH]1` [CHEMBL1347854]: in series [2], the “DLS detected” value was determined as 10 µM. Further, in series [2], the DLS particle radius is recorded as 115 nm. In addition, the IC50 on AmpC β-lactamase (setting [5]) was 29 µM; at AmpC β-lactamase (setting [6]), greater than 100 µM.
On to `Nc1sc2c(c1C(=O)c1ccc(Cl)cc1)CCCC2` [CHEMBL57997], for which, in series [2], the “DLS detected” value turned out to be 21 µM. This molecule yielded a DLS particle radius in series [2] of 270 nm. Besides, the IC50 at AmpC β-lactamase (setting [5]) was 12.7 µM; on AmpC β-lactamase (setting [6]) it was greater than 100 µM.
On to `Cc1cc(NS(=O)(=O)c2ccc(NC(=O)COc3c(C)cc(Br)cc3C)cc2)no1` [CHEMBL1333273], for which, in series [2], the “DLS detected” value came to 100 µM and the DLS particle radius came to 49 nm. The IC50 on AmpC β-lactamase (setting [5]) amounted to 146 µM. Also, the IC50 on AmpC β-lactamase (setting [6]) is greater than 400 µM.
For `COc1ccc2c(=O)cc(-c3ccc(C)cc3)oc2c1` [CHEMBL17052], the IC50 in series [4] was 11.3 µM. Moreover, the “Colloid formation by DLS” value in series [2] (up to concentrations of at least 200 µM (Table 2)) is “does not form colloids”.
`CNC(=O)c1cc(Oc2ccc(NC(=O)Nc3ccc(Cl)c(C(F)(F)F)c3)cc2)ccn1` [sorafenib]: the “CAC (critical aggregation concentration)” value in series [1] (in biochemical buffer and in cell culture) is recorded as 3.5 µM. In addition, the Known aggregator status result in series [1] is given as “strong aggregators”.
